Results as given in ChEMBL document CHEMBL4619802, “Discovery and Characterization of Pure RhlR Antagonists against Pseudomonas aeruginosa Infections” (J Med Chem, 2020).

Columns and labels:
[1] = target: T1, HTH-type quorum-sensing regulator RhlR (Pseudomonas aeruginosa (strain ATCC 15692 / PAO1 / 1C / PRS 101 / LMG12228)) (UniProt P54292); assay: Agonist activity at Pseudomonas aeruginosa RhlR expressed in Escherichia coli DH5alpha assessed as relative protein activity at 100 uM incubated for 1.5 hrs by luminescence reporter gene assay relative to control
T1 sequence (whole entry): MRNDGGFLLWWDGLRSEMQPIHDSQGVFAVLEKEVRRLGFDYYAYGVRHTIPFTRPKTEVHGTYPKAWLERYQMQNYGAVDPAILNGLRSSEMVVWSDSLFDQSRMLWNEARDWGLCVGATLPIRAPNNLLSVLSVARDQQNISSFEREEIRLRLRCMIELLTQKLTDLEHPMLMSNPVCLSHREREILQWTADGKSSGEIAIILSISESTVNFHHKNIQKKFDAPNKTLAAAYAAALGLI

[2] = target: T1, HTH-type quorum-sensing regulator RhlR (Pseudomonas aeruginosa (strain ATCC 15692 / PAO1 / 1C / PRS 101 / LMG12228)); assay: Antagonist activity at Pseudomonas aeruginosa RhlR expressed in Escherichia coli DH5alpha assessed as relative protein activity at 100 uM incubated for 1.5 hrs in presence of N-butyryl-L-homoserine lactone by luminescence reporter gene assay relative to control; design: scale not given: the % may be the effect or the level left
Method in brief: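 E. coli DH5α sdiA mutant carrying RhlR and rhlA::lacZ plasmids, at OD595 0.3 in LB. Compound given with BHL (10 µM per footnote) and 0.4% arabinose, 37 °C for 1.5 h.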

In the case of `CCCCCC(=O)CCc1ccc(O)c(OC)c1`, the Activity [1] is reported as 2% and the Activity [2] is reported as 49%.

`CCCCCC(=O)/C=C/c1ccc(O)c(OC)c1` showed an Activity [1] of 2% and an Activity [2] of 41%.

For `CCCC(O)CC(=O)CCc1ccc(OC)cc1` (centres undefined), the Activity [1] was 2% and the Activity [2] was 71%.

With `CCCCCC(O)/C=C/c1ccc(O)c(OC)c1` (centres undefined) the Activity [1] was 2% and the Activity [2] was 41%.

For `CCCC(O)CC(=O)CCc1ccc(O)c(O)c1` (centres undefined), the Activity [1] was 2% and the Activity [2] was 47%.

Work on `CCCC(O)CC(=O)CCc1ccc(C)c(C)c1` (centres undefined) yielded an Activity [1] of 3% and an Activity [2] of 82%.

`CCCC(O)CC(=O)CCc1ccc(F)c(OC)c1` (centres undefined) gave an Activity [1] of 1% and an Activity [2] of 79%.

`CCCC(O)CC(=O)/C=C/c1ccc(N(C)C)cc1` (centres undefined) gave an Activity [1] of 2% and an Activity [2] of 53%.

Compound `CCCC(O)CC(=O)CCc1ccc(O)c(F)c1` (centres undefined) has an Activity [1] of 1% and an Activity [2] of 73%.

`CCCC(O)CC(=O)CCc1ccc(O)cc1` (centres undefined) was tested, and the Activity [1] was 3% and the Activity [2] was 64%.

`CCCC(O)CC(=O)CCc1ccc(C)cc1` (centres undefined) showed an Activity [1] of 1% and an Activity [2] of 76%.

In the case of `CCCCCC(O)/C=C/c1ccc(F)c(F)c1` (centres undefined), the Activity [1] is reported as 5% and the Activity [2] is reported as 55%.

`CCCC(O)CC(=O)CCc1ccccc1` (centres undefined) showed an Activity [1] of 4% and an Activity [2] of 88%.

`CCCC(O)CC(=O)CCc1ccc(OC)c(OC)c1` (centres undefined) was tested, and the Activity [1] was 1% and the Activity [2] was 94%.

`CCCC(O)CC(=O)CCc1cccc(O)c1` (centres undefined) was tested, and the Activity [1] was 2% and the Activity [2] was 81%.

`CCCC(O)CC(=O)CCc1ccc(N(C)C)cc1` (centres undefined) gave an Activity [1] of 1% and an Activity [2] of 74%.

Work on `CCCC(O)CC(=O)CCc1cc(F)cc(OC)c1` (centres undefined) yielded an Activity [1] of 3% and an Activity [2] of 85%.

`CCCCCC(=O)CCc1ccc(F)c(F)c1` showed an Activity [1] of 4% and an Activity [2] of 55%.

Compound `CCCC[C@@H](O)C#Cc1ccc(F)c(F)c1` has an Activity [1] of 3% and an Activity [2] of 67%.

`CCCCC(O)C#Cc1ccc(F)c(F)c1` (racemic) was tested, and the Activity [1] was 4% and the Activity [2] was 71%.

`CCCC(O)CC(=O)/C=C/c1cccc(O)c1` (centres undefined) was tested, and the Activity [1] was 2% and the Activity [2] was 78%.

`CCCCCCC(O)CC(=O)CCc1ccc(O)c(OC)c1` (centres undefined) showed an Activity [1] of 3% and an Activity [2] of 83%.

`CCCCCC(O)C#Cc1ccc(F)c(F)c1` (racemic) showed an Activity [1] of 3% and an Activity [2] of 74%.

In the case of `CCCC(O)CC(=O)CCc1ccc(F)cc1` (centres undefined), the Activity [1] is reported as 2% and the Activity [2] is reported as 51%.

With `CCCCC[C@@H](O)C#Cc1ccc(F)c(F)c1` the Activity [1] was 3% and the Activity [2] was 72%.

`CCCC(O)CC(=O)/C=C/c1ccc(F)c(OC)c1` (centres undefined) gave an Activity [1] of 1% and an Activity [2] of 43%.

`CCCC(O)CC(=O)/C=C/c1ccc(O)c(F)c1` (centres undefined) gave an Activity [1] of 2% and an Activity [2] of 60%.

In the case of `CCCC(O)CC(=O)/C=C/c1ccc(Cl)cc1` (centres undefined), the Activity [1] is reported as 1% and the Activity [2] is reported as 64%.

Work on `CCCC(O)CC(=O)/C=C/c1ccc(C)cc1` (centres undefined) yielded an Activity [1] of 2% and an Activity [2] of 65%.

Work on `CCCCC(O)CC(=O)CCc1ccc(O)c(OC)c1` (centres undefined) yielded an Activity [1] of 2% and an Activity [2] of 62%.

For `CCCCC[C@H](O)C#Cc1ccc(F)c(F)c1`, the Activity [1] was 4% and the Activity [2] was 67%.

In the case of `CCCC(O)CC(=O)/C=C/c1ccc(OC)c(OC)c1` (centres undefined), the Activity [1] is reported as 1% and the Activity [2] is reported as 69%.

Work on `CCCC(O)CC(=O)CCc1ccc(F)c(F)c1` (centres undefined) yielded an Activity [1] of 1% and an Activity [2] of 49%.

`CCCCCCCC(O)CC(=O)CCc1ccc(O)c(OC)c1` (centres undefined) gave an Activity [1] of 2% and an Activity [2] of 90%.

For `CCCC(O)CC(=O)/C=C/c1ccc(O)c(OCC)c1` (centres undefined), the Activity [1] was 1% and the Activity [2] was 91%.

In the case of `CCCC(O)CC(=O)CCc1ccc(Cl)cc1` (centres undefined), the Activity [1] is reported as 2% and the Activity [2] is reported as 69%.

`CCCC[C@H](O)C#Cc1ccc(F)c(F)c1` showed an Activity [1] of 2% and an Activity [2] of 64%.

In the case of `CCCC(O)CC(=O)CCc1cccc(OC)c1` (centres undefined), the Activity [1] is reported as 2% and the Activity [2] is reported as 90%.

`CCCC(O)CC(=O)/C=C/c1cc(F)cc(OC)c1` (centres undefined) was tested, and the Activity [1] was 3% and the Activity [2] was 74%.

Work on `CCCCCC(O)/C=C\c1ccc(O)c(OC)c1` (centres undefined) yielded an Activity [1] of 3% and an Activity [2] of 79%.

`CCCCCC(O)CCc1ccc(F)c(F)c1` (centres undefined) showed an Activity [1] of 5% and an Activity [2] of 61%.

`CCCC(O)CC(=O)/C=C/c1ccccc1` (centres undefined) showed an Activity [1] of 4% and an Activity [2] of 93%.
